Assay type in all cases: cell-based
Test [1] deals with Oocyte. Description: Allosteric modulation of gamma-aminobutyric acid receptor A alpha1beta2gamma2S expressed in Xenopus oocytes assessed as potentiation of GABA-mediated chloride current at 10 uM by voltage clamp analysis relative to control. In a few lines:
(§1)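 Oocytes were injected with α1β2γ2S, α1β3γ2S, α2β2γ2S, α3β2γ2S or α5β2γ2S cRNAs at a 1:1:10 ratio. Two-electrode voltage clamp was run 1–5 days post-injection in HEPES-buffered saline at pH 7.4. Compounds in GABA EC5–10 (3–10 μM) were given by automated fast perfusion: screening at 10 and 100 μM (n = 2), otherwise concentration series. Potentiation = I(GABA+Comp)/IGABA − 1, with nonlinear regression fits.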

Test [2] has as its system Oocyte. Kind of test: Allosteric modulation of gamma-aminobutyric acid receptor A alpha1beta2gamma2S expressed in Xenopus oocytes assessed as potentiation of GABA-mediated chloride current at 100 uM by voltage clamp analysis relative to control. In a few lines:
as §1

The subject of test [3] is Oocyte. Kind of test: Allosteric modulation of gamma-aminobutyric acid receptor A alpha1beta2gamma2S expressed in Xenopus oocytes assessed as potentiation of GABA-mediated chloride current at 0.1 to 500 uM by voltage clamp analysis relative to control. In a few lines:
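Two-electrode voltage clamp on Xenopus oocytes injected with α1, β2, γ2S cRNA at a 1:1:10 ratio, recorded on days 1–5 at a holding potential of […]. Bath: 90 mM NaCl, 1 mM KCl, 1 mM MgCl2, 1 mM CaCl2, 5 mM HEPES pH 7.4. Compound was co-applied by fast perfusion with GABA EC5-10 (typically 3–10 μM). Potentiation was calculated as I(GABA+Comp)/IGABA − 1, and concentration-response curves were fitted by nonlinear regression.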

A short description of test [4]: Allosteric modulation of gamma-aminobutyric acid receptor A alpha1beta2gamma2S expressed in Xenopus oocytes assessed as potentiation of GABA-mediated chloride current by voltage clamp analysis. Conditions: Oocyte. In a few lines:
as §1

Broadly, the EC50 is the midpoint of the concentration-response curve.

`C=C[C@]1(C)C=C2CC[C@H]3[C@](C)(CO)[C@@H](O)CC[C@]3(C)[C@H]2CC1`: the Imax in test [1] is 13.8%; in test [2], 7.7%.
Turning to `CCc1cc2c(s1)N(C)C(=O)CN=C2c1ccccc1Cl` [CLOTIAZEPAM], in test [3], the Imax amounted to 260%. In test [4], the EC50 was 184 nM.
As for `C=C[C@]1(C)C=C2CC[C@H]3[C@](C)(C=O)[C@@H](O)CC[C@]3(C)[C@H]2CC1`, the Imax in test [1] stood at 3.8%; in test [2] it was 3%.
In the case of `CC(C)c1c(O)ccc2c1CC[C@H]1C(C)(C)CCC[C@]21C`, the figures for the Imax in test [1] and in test [2] were -10.6% and -15.1%, respectively.
As to `Cc1nnc2n1-c1ccc(Cl)cc1C(c1ccccc1Cl)=NC2` [TRIAZOLAM], the Imax in test [3] came to 253%. Moreover, in test [4], the concentration for a half-maximal effect (EC50) came out at 22 nM.

The values above are taken from ChEMBL document CHEMBL2146456, “Identification and characterization of GABA(A) receptor modulatory diterpenes from Biota orientalis that decrease locomotor activity in mice” (J Nat Prod, 2011).
